Experimental data as given in ChEMBL document CHEMBL1123566, “Synthesis and cardiac electrophysiological activity of 2- and 3-[(substituted phenyl)alkyl]quinuclidines. Structure-activity relationships” (1987).

What was measured:
Canis familiaris [1] = organism: Canis familiaris; test: In vitro electrophysiological evaluation in canine cardiac Purkinje fibres reported as percent change Vmax concentration range of 0.1-10 uM; assay type: functional; conditions: Canis lupus familiaris; Purkinje fiber
Outline: (§1)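 Canine cardiac Purkinje fibers, intracellular recording, paced at a basic cycle length of 1 s. APD95 and Vmax are recorded together across cumulative concentrations. Compound is a 10 mM aqueous stock diluted into Tyrode's solution. Each fiber is used once as its own control. Readouts are percent change from control at 10 μM, and the maximum change with the concentration where it occurred.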

Canis familiaris [2] = organism: Canis familiaris; test: In vitro electrophysiological evaluation in canine cardiac Purkinje fibres reported as percent change Vmax concentration range of 0.01-100 uM; […]; assay type: functional; conditions: Canis lupus familiaris; Purkinje fiber; outline: as §1

## CCCCCCC[N+](CC)(CC)CCCCc1ccc(Cl)cc1.O=P([O-])(O)O [CLOFILIUM PHOSPHATE]
Canis familiaris [1]
  Vmax: -11%
Canis familiaris [2]
  Vmax: < 10%
